# Reference: ChEMBL document CHEMBL1145033, “2-Amino-3-benzoylthiophene allosteric enhancers of A1 adenosine agonist binding: new 3, 4-, and 5-modifications” (J Med Chem, 2003)
# Columns and labels:
# [1] = target: T1, Adenosine receptor A1 (Homo sapiens) (UniProt P30542); assay: Dissociation of [3H]N6-cyclohexyladenosine ([3H]CHA) from CHO-K1 membrane expressing human adenosine A1 receptor after treatment with allosteric enhancer at 100 uM and (R)-PIA
# T1 sequence (whole entry): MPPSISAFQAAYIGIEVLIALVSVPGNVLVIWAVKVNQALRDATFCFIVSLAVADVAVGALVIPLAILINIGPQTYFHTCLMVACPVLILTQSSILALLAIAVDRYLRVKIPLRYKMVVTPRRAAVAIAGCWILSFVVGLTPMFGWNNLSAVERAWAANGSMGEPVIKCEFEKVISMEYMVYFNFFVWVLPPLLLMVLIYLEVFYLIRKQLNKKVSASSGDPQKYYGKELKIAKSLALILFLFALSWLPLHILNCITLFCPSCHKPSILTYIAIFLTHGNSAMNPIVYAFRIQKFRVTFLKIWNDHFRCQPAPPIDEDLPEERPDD
# [2] = target: T1, Adenosine receptor A1 (Homo sapiens); assay: Inhibition of antagonist [3H]CPX binding to Adenosine A1 receptor membrane at 100 uM
# How it was run: (§1)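 Human A1AR membranes from CHO cells were incubated with 2 nM [3H]CPX and test agent (100 μM) for 90 min at room temperature. Inhibition of equilibrium antagonist binding was then measured.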
# [3] = target: T1, Adenosine receptor A1 (Homo sapiens); assay: Inhibition of antagonist [3H]-CPX binding to Adenosine A1 receptor membrane at 100 uM; how it was run: as §1
# Adenosine receptor A1 = target: T2, Adenosine receptor A1 (Homo sapiens, UniProt P30542); assay: Effective dose as dissociation of [3H]N6-cyclohexyladenosine ([3H]CHA) from CHO-K1 membrane after treatment with allosteric enhancer and (R)-PIA
# T2 sequence (P30542 whole entry): T1 sequence (whole entry)
Compound,Activity [1] [%],other results
Cc1sc(N)c(C(=O)c2cccc(C(F)(F)F)c2)c1C,19,inhibition [2]: 85%
Nc1sc(-c2ccccc2)c(-c2ccccc2)c1C(=O)OCc1cccc(C(F)(F)F)c1,48,
Nc1sc(Br)c(-c2ccc3ccccc3c2)c1C(=O)c1ccccc1,49.7,
Nc1sc(Br)c(-c2ccc(-c3ccccc3)cc2)c1C(=O)c1ccccc1,42.7,
Nc1sc(-c2ccccc2)c(-c2ccccc2)c1C(=O)c1cccc(Cl)c1,9.4,
Nc1sc(Br)c(-c2ccc(C(F)(F)F)cc2)c1C(=O)c1ccccc1,80.4,
Nc1sc(-c2ccccc2)c(-c2ccccc2)c1C(=O)c1ccc(-c2ccccc2)cc1,1.5,
Cc1ccc(-c2c(-c3ccccc3)sc(N)c2C(=O)c2ccc3ccccc3c2)cc1,10.9,
Cc1ccc(-c2c(-c3ccccc3)sc(N)c2C(=O)c2ccc(Cl)cc2)cc1,8.4,
Nc1sc(-c2ccccc2)c(-c2ccc(Cl)cc2)c1C(=O)c1ccccc1,5.6,
CCOC(=O)c1c(N)sc(Br)c1-c1cccc([N+](=O)[O-])c1,26,
Nc1sc(-c2ccccc2)c(-c2ccccc2)c1C(=O)OCc1ccccc1,18.6,
Cc1ccc(-c2c(-c3ccccc3)sc(N)c2C(=O)OCc2cccc(C(F)(F)F)c2)cc1,62.6,
Cc1ccc(-c2c(-c3ccccc3)sc(N)c2C(=O)c2cccc(Cl)c2)cc1,8.1,
N#Cc1ccc(-c2c(Br)sc(N)c2C(=O)c2ccccc2)cc1,20.3,

# Continued, in another order:
Activity [1] [%],Compound,other results
10.5,Nc1sc(-c2ccccc2)c(-c2ccc(Cl)cc2)c1C(=O)c1ccc(-c2ccccc2)cc1,
10.8,Nc1sc(-c2ccccc2)c(-c2ccccc2)c1C(=O)c1ccc(Cl)cc1,
91,Nc1sc(Br)c(-c2cccc(C(F)(F)F)c2)c1C(=O)c1ccccc1,inhibition [3]: 29%; EC50 (Adenosine receptor A1): 6.36 µM
3.6,Cc1ccc(-c2c(-c3ccccc3)sc(N)c2C(=O)c2ccc(-c3ccccc3)cc2)cc1,
11.9,Nc1sc(-c2ccccc2)c(-c2ccc(Cl)cc2)c1C(=O)c1cccc2ccccc12,
52.3,Nc1sc(-c2ccccc2)c(-c2ccccc2)c1C(=O)c1cccc2ccccc12,
8,Nc1sc(-c2ccccc2)cc1C(=O)OCc1ccccc1,
10.7,Nc1sc(-c2ccccc2)c(-c2ccccc2)c1C(=O)c1ccccc1,
42.1,CCOC(=O)c1c(N)sc(-c2ccccc2)c1-c1ccc(Cl)cc1,
4.2,Nc1sc(-c2ccccc2)c(-c2ccccc2)c1C(=O)c1ccc2ccccc2c1,
68.3,Nc1sc(Br)c(-c2ccc([N+](=O)[O-])cc2)c1C(=O)c1ccccc1,
14.1,Nc1sc(-c2ccccc2)c(-c2ccccc2)c1C(=O)N(Cc1ccccc1)Cc1ccccc1,
21.8,Nc1sc(Br)c(-c2cccc([N+](=O)[O-])c2)c1C(=O)c1ccccc1,
8.7,Nc1sc(-c2ccccc2)c(-c2ccc(Cl)cc2)c1C(=O)c1ccc(Cl)cc1,
1.9,Cc1ccc(-c2c(-c3ccccc3)sc(N)c2C(=O)Cc2ccccc2)cc1,
13.4,Cc1ccc(-c2c(-c3ccccc3)sc(N)c2C(=O)c2ccccc2)cc1,
